Results on four molecules are retold here after PMC2687631 (Yonsei Medical Journal, 2006).

Assay [1] has as its system hPTH/PTHrp receptor. Particulars: LLC-PK cells stably expressing a high level of the hPTH/PTHrp receptor; cited from earlier work.
Assay [2] relates to mice. Particulars: cited from earlier work.
Assay [3] relates to animals and humans. Particulars: cited from earlier work.
For assay [4], the system named is ovariectomized rat model. The assay is described as follows: Femoral length and cross-sectional diameter at mid-diaphysis. The assay is classed as in vivo, Sprague-Dawley rats. The settings on record: ovx rats, subcutaneous for 5 weeks; p<0.05 vs. OVX. In outline:
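Female Sprague-Dawley rats were ovariectomized at 10 weeks (sham group unoperated), left untreated for 4 weeks, then dosed daily s.c. for 5 weeks with test compound (30 nM/kg), rhPTH(1-84) (8 nM/kg) or 0.9% saline vehicle, seven per group. Left femur length (greater trochanter to intercondylar fossa) and mid-diaphysis AP/ML diameters measured by digital caliper. Means and SD; ANOVA with Bonferroni.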

Turning to “PTH (1-14): N-terminal fragment 1-14 of parathyroid hormone (SVSEIQLMHNLGKH; Parathyroid hormone; UniProt P01270 32-45, looked up, fragment)”, in assay [1], the “cAMP formation relative to PTH (1-34)” value is reported as “about 10^-3 folds”. With PTH (1-31): PTH (1-31) fragment, in assay [2], the “Potency in stimulating bone resorption parameters vs PTH (1-34)” value is recorded as “less potent” and the “Potency on bone formation vs PTH (1-34)” value is on record as “as potent as PTH (1-34)”.

B1: PTH: parathyroid hormone, low dose, intermittently administered (protein, UniProt P01270 32-115, looked up)
Parathyroid hormone: SVSEIQLMHNLGKHLNSMERVEWLRKKLQDVHNFVALGAPLAPRDAGSQRPRKKEDNVLVESHEKSLGEADKADVNVLTKAKSQ
modifications: Parathyroid hormone
On to B1, for which, in assay [3], the “Anabolic effect / bone mass (in words)” value is reported as “significant increase in bone mass”.

B2: rhPTH (1-84): recombinant human PTH (1-84), donated by the Mogam Biotechnology Research Institute (protein, UniProt P01270 32-115, looked up)
Parathyroid hormone: B1 Parathyroid hormone
modifications: Parathyroid hormone
Take B2: the “Femoral length (in words)” value in assay [4] was “significantly increased length”.
